# Test results from ChEMBL document CHEMBL1146920, “3-[5-(4,5-dihydro-1H-imidazol-2-yl)-furan-2-yl]phenylamine (Amifuraline), a promising reversible and selective peripheral MAO-A inhibitor” (J Med Chem, 2006).
# Columns and labels:
# Monoamine oxidase = biological target: T1, Monoamine oxidase (Rattus norvegicus, UniProt P19643+P21396); assay: Binding affinity to I2-IBS, imidazoline binding site of MAO; assay type: functional
# T1 sequence (P19643 whole entry): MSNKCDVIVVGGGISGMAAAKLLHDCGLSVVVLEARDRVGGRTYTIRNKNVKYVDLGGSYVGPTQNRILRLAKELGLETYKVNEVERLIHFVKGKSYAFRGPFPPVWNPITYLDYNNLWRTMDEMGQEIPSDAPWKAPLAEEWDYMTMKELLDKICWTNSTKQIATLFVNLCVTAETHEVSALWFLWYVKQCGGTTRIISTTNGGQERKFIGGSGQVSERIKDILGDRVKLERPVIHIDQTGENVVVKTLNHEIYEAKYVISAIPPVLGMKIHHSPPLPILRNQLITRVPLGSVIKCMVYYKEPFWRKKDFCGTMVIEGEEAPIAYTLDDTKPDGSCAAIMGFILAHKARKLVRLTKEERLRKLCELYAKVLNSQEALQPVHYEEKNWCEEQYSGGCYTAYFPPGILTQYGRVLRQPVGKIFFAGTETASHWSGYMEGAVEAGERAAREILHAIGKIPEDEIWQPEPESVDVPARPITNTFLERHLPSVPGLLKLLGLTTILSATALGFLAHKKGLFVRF
# T1 sequence (P21396 whole entry): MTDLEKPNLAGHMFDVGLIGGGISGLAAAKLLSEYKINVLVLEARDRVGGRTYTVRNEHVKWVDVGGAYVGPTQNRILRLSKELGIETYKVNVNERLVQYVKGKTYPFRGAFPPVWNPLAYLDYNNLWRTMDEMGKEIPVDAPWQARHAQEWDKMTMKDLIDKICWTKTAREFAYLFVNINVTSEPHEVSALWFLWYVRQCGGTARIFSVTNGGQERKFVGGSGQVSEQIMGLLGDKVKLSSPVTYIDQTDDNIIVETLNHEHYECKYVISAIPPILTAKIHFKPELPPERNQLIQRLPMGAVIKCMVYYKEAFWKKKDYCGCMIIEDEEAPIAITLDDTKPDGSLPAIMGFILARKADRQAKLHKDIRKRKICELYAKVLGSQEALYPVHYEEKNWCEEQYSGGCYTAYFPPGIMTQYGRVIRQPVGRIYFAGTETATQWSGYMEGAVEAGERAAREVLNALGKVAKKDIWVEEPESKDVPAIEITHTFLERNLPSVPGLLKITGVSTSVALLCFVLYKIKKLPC
# [1] = biological target: T2, Amine oxidase [flavin-containing] A (Rattus norvegicus, UniProt P21396); assay: Inhibition of MAO-A in rat liver assessed as inhibition of [14C]5-HT oxidation; assay type: functional
# T2 sequence (P21396 whole entry): T1 sequence (P21396 whole entry)
# Summary of the method: (§1)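 Rat liver homogenized in 50 mM sodium phosphate, pH 7.5, with protease inhibitors, then filtered. 10-20 µg crude protein incubated 20 min at 37 °C with the test compound across increasing concentrations. MAO-A substrate: 200 µM [14C]5-HT. MAO-B substrate: 20 µM [14C]PEA plus 0.1 µM clorgyline. Stopped with 4 N HCl; product extracted into ethyl acetate/toluene and counted by scintillation. IC50 taken from sigmoid curves; three experiments.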
# [2] = biological target: T2, Amine oxidase [flavin-containing] A; assay: Inhibition of MAO-A in rat liver assessed as decrease in [14C]5-HT oxidation at 10 uM after 20 mins relative to control; assay type: functional; conditions: read-out: Activity
# Summary of the method: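 Rat liver homogenate (0.5 mg/mL) in 50 mM phosphate, pH 7.4, incubated 20 min at 37 °C with 10 µM compound or vehicle. MAO-A activity read with 200 µM [14C]serotonin, before and after washing (40 000 g centrifugation, buffer wash, resuspension). Expressed as percent of unwashed vehicle-treated homogenate; duplicate experiments.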
# [3] = biological target: T3, Amine oxidase [flavin-containing] B (Rattus norvegicus, UniProt P19643); assay: Decrease in MAO-B activity in Sprague-Dawley rat brain at 50 mg/kg, ip; assay type: functional, organism-based; set-up: dose 50 mg/kg, route intraperitoneal; conditions: in vivo
# T3 sequence (P19643 whole entry): T1 sequence (P19643 whole entry)
# Summary of the method: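 Male Sprague Dawley rats (~250 g), four per group, got three ip doses of 50 mg/kg (10 mg/mL in saline or DMSO/saline), 20 h, 4 h 30 min and 1 h 30 min before sacrifice. Brain was stored at -80 °C and homogenized in 50 mM phosphate, pH 7.5. Homogenate was incubated 20 min at 37 °C with 20 µM [14C]PEA plus 0.1 µM clorgyline. Extracted product was scintillation-counted and compared with vehicle.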
# [4] = biological target: T3, Amine oxidase [flavin-containing] B; assay: Inhibition of MAO-B in rat liver assessed as inhibition of [14C]PEA oxidation in presence of 0.1 uM clorgyline; assay type: functional; summary of the method: as §1
# [5] = biological target: T2, Amine oxidase [flavin-containing] A; assay: Residual activity at MAO-A in Sprague-Dawley rat liver at 50 mg/kg, ip; assay type: functional, organism-based; set-up: dose 50 mg/kg, route intraperitoneal; conditions: read-out: Activity
# Summary of the method: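 Male Sprague Dawley rats (about 250 g) received three i.p. injections of 50 mg/kg (10 mg/mL in DMSO/saline or saline) or vehicle, given 20 h, 4 h 30 min and 1 h 30 min before sacrifice. Four rats per group; three per vehicle control. Frozen liver homogenate assayed for MAO-A with 200 µM [14C]5-HT. Expressed relative to vehicle-treated animals.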
Compound,Log Ki (Monoamine oxidase),IC50 [1] [µM],inhibition at 10 µM [2] [%],other results
c1ccc([C@H]2O[C@@H]2C2=NCCN2)cc1 (relative stereo),-7.55,–,–,–
c1ccc(-c2ccc(C3=NCCN3)cn2)cc1,–,1.8,53,Activity [3]: Active
C1=C(C2=NCCN2)CCc2ccccc21,-7.95,–,–,–
C(=C\c1ccccc1)/C1=NCCN1 [TRACIZOLINE],-8.72,–,–,–

# Now from value to molecule, other results behind:
Log Ki (Monoamine oxidase),IC50 [1] [µM],inhibition at 10 µM [2] [%],Compound,other results
–,1.2,79,OCc1ccc(-c2ccc(C3=NCCN3)o2)cc1,–
-7.68,–,–,c1ccc(-c2ccc(C3=NCCN3)o2)cc1 [FURALINE],–
–,0.6,85,Nc1cccc(-c2ccc(C3=NCCN3)o2)c1 [AMIFURALINE],IC50 [4]: 19.1 µM; activity at 50 mg/kg [5]: 36%
